Test results reported in publication PMC4291883 (Asian Journal of Andrology, 2014).
“Also recorded” adds a separate entry of the source. Residues, ends and D or L forms follow the SMILES beside them.

Tests used:
[1] = molecular target: T1, rat thoracic aorta (Rattus norvegicus, UniProt P49684); details: comparison of U-II, P5U and UPG84
T1 sequence (P49684 1-386): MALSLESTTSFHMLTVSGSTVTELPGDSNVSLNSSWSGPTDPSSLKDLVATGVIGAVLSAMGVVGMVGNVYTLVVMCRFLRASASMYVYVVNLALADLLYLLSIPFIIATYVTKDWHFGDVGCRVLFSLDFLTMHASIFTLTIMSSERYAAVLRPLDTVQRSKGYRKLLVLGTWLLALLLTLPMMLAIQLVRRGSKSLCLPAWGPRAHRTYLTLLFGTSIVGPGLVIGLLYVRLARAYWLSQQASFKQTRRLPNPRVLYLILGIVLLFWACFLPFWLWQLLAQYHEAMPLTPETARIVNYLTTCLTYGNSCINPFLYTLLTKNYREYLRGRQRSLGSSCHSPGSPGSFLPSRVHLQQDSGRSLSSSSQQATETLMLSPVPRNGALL
Outline: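 Thoracic aorta from male Wistar rats (200–250 g) killed under anaesthesia was cut helically into two parallel strips and the endothelium rubbed off. Strips were held in bicarbonate salt solution at 37°C gassed with 95% O2/5% CO2, 5 mN load, isotonic recording. After 60 min equilibration they were checked with noradrenaline 1 μmol l−1 and re-equilibrated 60 min. Cumulative concentration-response curves were fitted by sigmoidal regression; EC50 expressed as pD2 (−log EC50).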

[2] = tested on: intracavernous pressure in anesthetized rats; experiment: Monitoring of intracavernous pressure; assay type: in vivo, male Wistar rats; details: for ICP effect compared with U-II and/or P5U (in words): comparison between the peptides; for effect on ICP / penile erection (in words): lowest dose
Outline: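 Male Wistar rats (200–250 g) under i.p. urethane (1 g kg−1); carotid catheter records systemic pressure; 26-gauge needle through right crus into the cavernosal space records ICP; injections via the other crus. Test compound given at 0.03, 0.1, 0.3 and 1 nmol in 50 μl saline, next dose ≥5 min after return to baseline; ACh 5 nmol ends each run. Read-outs are ΔICP (mmHg) and AUC (mmHg × s); mean ± s.e.m., 5–7 experiments; ANOVA with Bonferroni post-test.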

[3] = tested on: human corpus cavernosum strips; details: cited from earlier work
[4] = tested on: intracavernous pressure in rats; details: intracavernous administration in rats; cited from earlier work
[5] = tested on: vascular smooth muscle; details: cited from earlier work

Compound	agonist activity / potency (in words) [1]	ICP effect compared with P5U 1 nmol (in words) ([2]; 0.03 nmol intracavernous, compared with P5U at 1 nmol)	ICP effect compared with highest dose of U-II, 1 nmol (in words) ([2]; 0.03 nmol intracavernous, compared with U-II at 1 nmol)	ICP effect compared with U-II and/or P5U (in words) ([2]; 0.03–1 nmol intracavernous)	effect on ICP / penile erection (in words) ([2]; 0.03 nmol intracavernous)	relaxation of human corpus cavernosum (in words) [3]	ICP increase (in words) [4]	vasoconstrictor potency (in words) [5]	ICP effect (in words) ([2]; 0.1 nmol intracavernous)	increase in ICP, area under the curve ([2]; 0.1 nmol intracavernous, 50 μl saline, urethane anesthesia, mean ± s.e.m., n = 7)	ICP effect compared with U-II 0.3 nmol (in words) ([2]; 0.1 nmol intracavernous, compared with U-II at 0.3 nmol per rat)	delta of increase in ICP (in words) ([2]; 0.03–1 nmol intracavernous, delta in mmHg)	effect on ICP (in words) ([2]; doses of 0.1, 0.3 and 1 nmol intracavernous)
CC(C)[C@H](NC(=O)[C@@H]1CSSC(C)(C)[C@H](NC(=O)[C@@H](N)CC(=O)O)C(=O)N[C@@H](Cc2ccccc2)C(=O)N[C@H](Cc2c[nH]c3ccccc23)C(=O)N[C@@H](CCCN)C(=O)N[C@@H](Cc2ccc(N)cc2)C(=O)N1)C(=O)O [UPG84, H-Asp-c[Pen-Phe-DTrp-Orn-(pNH2) Phe-Cys]-Val-OH] (HELM PEPTIDE1{D.[Pen].F.[dW].[Orn].[Nc1ccc(C[C@H](N[*:1])C(=O)[*:2])cc1].C.V}$PEPTIDE1,PEPTIDE1,2:R3-7:R3$$$V2.0)	showed the highest activity compared with the endogenous ligand, U-II, or P5U; also recorded: more potent than U-II or P5U	comparable to the penile erection induced by P5U at the dose of 1 nmol	showed an effect similar to the highest dose of U-II (1 nmol); also recorded: comparable profile to that elicited by the highest dose of U-II (1 nmol); also recorded: comparable to the highest tested dose of U-II (1 nmol)	caused a significant increase in ICP compared to the endogenous ligand, U-II, and to P5U; also recorded: even more effective than P5U	induced a prominent penile erection in rat; also recorded: elicited a marked increase in ICP, expressed as area, compared with vehicle								
CC(C)[C@H](NC(=O)[C@@H]1CSSC[C@H](NC(=O)[C@H](CC(=O)O)NC(=O)[C@@H]2CCCN2C(=O)[C@@H](NC(=O)[C@@H](N)CCC(=O)O)[C@@H](C)O)C(=O)N[C@@H](Cc2ccccc2)C(=O)N[C@@H](Cc2c[nH]c3ccccc23)C(=O)N[C@@H](CCCCN)C(=O)N[C@@H](Cc2ccc(O)cc2)C(=O)N1)C(=O)O [U-II, H-Glu-Thr-Pro-Asp-c[Cys-Phe-Trp-Lys-Tyr-Cys]-Val-OH]						relaxes human corpus cavernosum strips in endothelium-and NO-dependent manner	dose-dependent increase in intracavernous pressure (ICP)	most potent vasoconstrictor compound identified	already detectable				
CC(C)[C@H](NC(=O)[C@@H]1CSSC(C)(C)[C@H](NC(=O)[C@@H](N)CC(=O)O)C(=O)N[C@@H](Cc2ccccc2)C(=O)N[C@@H](Cc2c[nH]c3ccccc23)C(=O)N[C@@H](CCCCN)C(=O)N[C@@H](Cc2ccc(O)cc2)C(=O)N1)C(=O)O [P5U, H-Asp-c[Pen-Phe-Trp-Lys-Tyr-Cys]-Val-OH] (HELM PEPTIDE1{D.[Pen].F.W.K.Y.C.V}$PEPTIDE1,PEPTIDE1,2:R3-7:R3$$$V2.0)	higher activity (pD2) when compared to the endogenous ligand U-II			elicited a significant increase in ICP as compared to U-II	did not affect the ICP					73.95 ± 7.312 mmHg × s	comparable to the effect elicited by U-II at a dose of 0.3 nmol; also recorded: not statistically different from the effect elicited by U-II at a dose of 0.3 nmol per rat	displays the same profile of the area under the curve	significantly raises ICP
